We go through 4 compounds from ChEMBL document CHEMBL1152997, “Prevalence of and molecular basis for tuberculosis drug resistance in the Republic of Georgia: validation of a QIAplex system for detection of drug resistance-related mutations” (2008).

Common to all, as to type: functional
Assay [1] concerns Mycobacterium tuberculosis. Description: Antimycobacterial activity against Mycobacterium tuberculosis clinical isolates from tuberculosis patient assessed as percent resistant isolates at 4 ug/ml by absolute-concentration method. In a few lines:
(§1)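 Consecutive clinical M. tuberculosis isolates (196), Tbilisi, Jan–Mar 2006, primary culture on Lowenstein-Jensen medium. Suspension adjusted to 1 McFarland in sterile saline. 0.2 ml was plated onto drug-containing solid medium: a 10-fold dilution series for the 2, 4 and 40 µg/ml media, and a 100-fold dilution for the 0.2 µg/ml medium. Incubation at 37°C, 5–10% CO2, 28 days.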

The subject of assay [2] is Mycobacterium tuberculosis. The assay is described as follows: Antimycobacterial activity against Mycobacterium tuberculosis clinical isolates from tuberculosis patient assessed as percent resistant isolates at 0.2 ug/ml by absolute-concentration method. In short, it runs like this:
as §1

In assay [3] the test system is Mycobacterium tuberculosis. The assay is described as follows: Antimycobacterial activity against Mycobacterium tuberculosis clinical isolates from tuberculosis patient assessed as percent resistant isolates at 40 ug/ml by absolute-concentration method. In short, it runs like this: as §1
Assay [4] has as its system Mycobacterium tuberculosis. The assay is described as follows: Antimycobacterial activity against Mycobacterium tuberculosis clinical isolates from tuberculosis patient assessed as percent resistant isolates at 2 ug/ml by absolute-concentration method. In short, it runs like this: as §1

Turning to `CN[C@@H]1[C@H](O[C@H]2[C@H](O[C@H]3[C@H](O)[C@@H](O)[C@H](N=C(N)N)[C@@H](O)[C@@H]3N=C(N)N)O[C@@H](C)[C@]2(O)C=O)O[C@@H](CO)[C@H](O)[C@H]1O` [STREPTOMYCIN], in assay [1], the Activity worked out at 25%.
Turning to `NNC(=O)c1ccncc1` [ISONIAZID], in assay [2], the Activity is given as 20.9%.
As for `CO[C@H]1/C=C/O[C@@]2(C)Oc3c(C)c(O)c4c(O)c(c(/C=N/N5CCN(C)CC5)c(O)c4c3C2=O)NC(=O)/C(C)=C\C=C\[C@H](C)[C@H](O)[C@@H](C)[C@@H](O)[C@@H](C)[C@H](OC(C)=O)[C@@H]1C` [RIFAMPIN], the Activity in assay [3] is 9.2%.
Consider `CC[C@@H](CO)NCCN[C@@H](CC)CO` [ETHAMBUTOL], for which the Activity in assay [4] is on record as 2.6%.
